Measurements from ChEMBL document CHEMBL1158804, “Lupane triterpenoids from Maytenus species” (J Nat Prod, 2005).
Values after ≈ are worked out from the molar mass of the structure shown. Active and inactive are the calls of the source. The rule behind the calls is not given here.

Assays:
Staphylococcus aureus = test: Antibacterial activity against Staphylococcus aureus ATCC 6538 up to 40 ug/mL by broth microdilution method; format: functional, organism-based
How it was run: (§1)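 Compounds are dissolved in DMSO. The minimal inhibitory concentration is estimated by broth microdilution.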

[1] = test system: Staphylococcus epidermidis; test: Antibacterial activity against Staphylococcus epidermidis CECT 232 up to 40 ug/mL by broth microdilution method; format: functional, organism-based; how it was run: as §1
[2] = test system: Staphylococcus saprophyticus; test: Antibacterial activity against Staphylococcus saprophyticus CECT 235 up to 40 ug/mL by broth microdilution method; format: functional, organism-based; how it was run: as §1
Enterococcus faecalis = test: Antibacterial activity against Enterococcus faecalis CECT 795 up to 40 ug/mL by broth microdilution method; format: functional, organism-based; how it was run: as §1
Bacillus subtilis = test: Antibacterial activity against Bacillus subtilis CECT 39 up to 40 ug/mL by broth microdilution method; format: functional, organism-based; how it was run: as §1
Bacillus cereus = test: Antibacterial activity against Bacillus cereus CECT 496 up to 40 ug/mL by broth microdilution method; format: functional, organism-based; how it was run: as §1
Bacillus pumilus = test: Antibacterial activity against Bacillus pumilus CECT 29 up to 40 ug/mL by broth microdilution method; format: functional, organism-based; how it was run: as §1
Priestia megaterium = test: Antibacterial activity against Bacillus megaterium CECT 44 up to 40 ug/mL by broth microdilution method; format: functional, organism-based; how it was run: as §1
[3] = test system: Mycolicibacterium smegmatis; test: Antibacterial activity against Mycobacterium smegmatis CECT 3032 up to 40 ug/mL by broth microdilution method; format: functional, organism-based; how it was run: as §1
Escherichia coli = test: Antibacterial activity against Escherichia coli CECT 99 up to 40 ug/mL by broth microdilution method; format: functional, organism-based; how it was run: as §1
Proteus mirabilis = test: Antibacterial activity against Proteus mirabilis CECT170 up to 40 ug/mL by broth microdilution method; format: functional, organism-based; how it was run: as §1
Salmonella = test: Antibacterial activity against Salmonella sp. CECT 456 up to 40 ug/mL by broth microdilution method; format: functional, organism-based; how it was run: as §1
Pseudomonas aeruginosa = test: Antibacterial activity against Pseudomonas aeruginosa AK 958 up to 40 ug/mL by broth microdilution method; format: functional, organism-based; how it was run: as §1
Candida albicans = test: Antifungal activity against Candida albicans UBC1 up to 40 ug/mL by broth microdilution method; format: functional, organism-based
How it was run: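 The yeast is grown on Sabouraud agar at 37 °C. Compounds are dissolved in DMSO, and the minimal inhibitory concentration is estimated by broth microdilution.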

HeLa = test: Cytotoxicity against human HeLa cells after 48 hrs by MTT assay; format: functional, cell-based
How it was run: (§2)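 Monolayers are cultured in DMEM with 5% fetal calf serum and 1% penicillin-streptomycin at 37 °C, 5% CO2 and 90% humidity. Exponentially growing cells (2 × 10^4 cells/well) are exposed to a range of compound concentrations for 48 h at 37 °C. Viability is read by colorimetric MTT reduction.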

HEp-2 = test: Cytotoxicity against human Hep2 cells after 48 hrs by MTT assay; format: functional, cell-based; details: HEp-2, 48 h; how it was run: as §2
Vero = test: Cytotoxicity against african green monkey Vero cells after 48 hrs by MTT assay; format: cell-based; details: Chlorocebus sabaeus; how it was run: as §2

| Compound | Activity (Staphylococcus aureus) | Activity [1] | Activity [2] | Activity (Enterococcus faecalis) | Activity (Bacillus subtilis) | Activity (Bacillus cereus) | Activity (Bacillus pumilus) | Activity (Priestia megaterium) | Activity [3] | Activity (Escherichia coli) | Activity (Proteus mirabilis) | Activity (Salmonella) | Activity (Pseudomonas aeruginosa) | Activity (Candida albicans) | IC50 (HeLa) [µg/mL] | IC50 (HEp-2) [µg/mL] | IC50 (Vero) [µg/mL] |
| --- | --- | --- | --- | --- | --- | --- | --- | --- | --- | --- | --- | --- | --- | --- | --- | --- | --- |
| C=C(C)[C@@H]1CC[C@]2(CO)CC[C@]3(C)[C@@H](CC[C@@H]4[C@@]5(C)CCC(=O)C(C)(C)[C@@H]5[C@H](O)C[C@]43C)[C@@H]12 | inactive | inactive | inactive | inactive | inactive | inactive | inactive | inactive | inactive | inactive | inactive | inactive | inactive | inactive | > 10 | > 10 | > 10 |
| C=C(CO)[C@@H]1CC[C@]2(CO)CC[C@]3(C)[C@@H](CC[C@@H]4[C@@]5(C)CCC(=O)C(C)(C)[C@@H]5CC[C@]43C)[C@@H]12 | inactive | inactive | inactive | inactive | inactive | inactive | inactive | inactive | inactive | inactive | inactive | inactive | inactive | inactive | 4 (≈ 8.76 µM) | 7.1 (≈ 15.5 µM) | > 10 |
| C=C(C)[C@@H]1CC[C@]2(C)CC[C@]3(C)[C@@H](CC[C@@H]4[C@@]5(C)[C@@H](O)C[C@@H](O)C(C)(C)[C@@H]5CC[C@]43C)[C@@H]12 | inactive | inactive | inactive | inactive | inactive | inactive | inactive | inactive | inactive | inactive | inactive | inactive | inactive | inactive | > 10 | > 10 | > 10 |
| C=C(C)[C@@H]1CC[C@]2(CO)CC[C@]3(C)[C@H](CC[C@@H]4[C@@]5(C)CC[C@@H](O)C(C)(C)[C@@H]5CC[C@]43C)[C@@H]12 [3-EPI-BETULIN] | inactive | inactive | inactive | inactive | inactive | inactive | inactive | inactive | inactive | inactive | inactive | inactive | inactive | inactive | > 10 | > 10 | > 10 |
| C=C(C)[C@@H]1CC[C@]2(CO)CC[C@]3(C)[C@H](CC[C@@H]4[C@@]5(C)CC[C@H](O)C(C)(C)[C@@H]5CC[C@]43C)[C@@H]12 [BETULIN] | inactive | inactive | inactive | inactive | inactive | inactive | inactive | inactive | inactive | inactive | inactive | inactive | inactive | inactive | > 10 | > 10 | > 10 |
| C=C(C)[C@@H]1CC[C@]2(CO)CC[C@]3(C)[C@H](CC[C@@H]4[C@@]5(C)CCC(=O)C(C)(C)[C@@H]5CC[C@]43C)[C@@H]12 [BETULONE] | inactive | inactive | inactive | inactive | inactive | inactive | inactive | inactive | inactive | inactive | inactive | inactive | inactive | inactive | > 10 | > 10 | > 10 |
| C=C(C)[C@@H]1CC[C@]2(C(=O)O)CC[C@]3(C)[C@H](CC[C@@H]4[C@@]5(C)CC[C@@H](O)C(C)(C)[C@@H]5CC[C@]43C)[C@@H]12 [EPIBETULINIC ACID] | inactive | inactive | inactive | inactive | inactive | inactive | inactive | inactive | inactive | inactive | inactive | inactive | inactive | inactive | 2.1 (≈ 4.6 µM) | 3.1 (≈ 6.79 µM) | > 10 |
| C=C(C)[C@@H]1CC[C@]2(C)CC[C@]3(C)[C@@H](CC[C@@H]4[C@@]5(C)[C@@H](O)C[C@H](O)C(C)(C)[C@@H]5CC[C@]43C)[C@@H]12 [GLOCHIDIOL] | inactive | inactive | inactive | inactive | inactive | inactive | inactive | inactive | inactive | inactive | inactive | inactive | inactive | inactive | > 10 | > 10 | > 10 |
| C=C(C)[C@@H]1CC[C@]2(C)CC[C@]3(C)[C@@H](CC[C@@H]4[C@@]5(C)C=CC(=O)C(C)(C)[C@@H]5CC[C@]43C)[C@@H]12 [GLOCHIDONE] | inactive | inactive | inactive | inactive | inactive | inactive | inactive | inactive | inactive | inactive | inactive | inactive | inactive | inactive | > 10 | > 10 | > 10 |
| C=C(C)[C@@H]1CC[C@]2(C)CC[C@]3(C)[C@@H](CC[C@@H]4[C@@]5(C)[C@H](O)CC(=O)C(C)(C)[C@@H]5CC[C@]43C)[C@@H]12 [GLOCHIDONOL] | inactive | inactive | inactive | inactive | inactive | inactive | inactive | inactive | inactive | inactive | inactive | inactive | inactive | inactive | < 10 | < 10 | < 10 |
| C=C(C)[C@@H]1CC[C@]2(C)CC[C@]3(C)[C@H](CC[C@@H]4[C@@]5(C)CCC(=O)C(C)(C)[C@@H]5CC[C@]43C)[C@@H]12 [LUPENONE] | inactive | inactive | inactive | inactive | inactive | inactive | inactive | inactive | inactive | inactive | inactive | inactive | inactive | inactive | > 10 | > 10 | > 10 |
| C=C(C)[C@@H]1CC[C@]2(C)CC[C@]3(C)[C@H](CC[C@@H]4[C@@]5(C)CC[C@H](O)C(C)(C)[C@@H]5CC[C@]43C)[C@@H]12 [LUPEOL] | inactive | inactive | inactive | inactive | inactive | inactive | inactive | inactive | inactive | inactive | inactive | inactive | inactive | inactive | > 10 | > 10 | > 10 |
